An excerpt weighted towards active compounds, which were near 3.5% of everything screened.
Pf gametocyte: kills late stage P. falciparum gametocytes; P. falciparum stage V gametocytes, ATP luminescence, 24 h; inhibition, % at 10.9 µM; actives 0.065% (n = 150,000); AID 743093;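 active means inhibition above the mean plus 3 SD of compounds within the control limits, set per campaign, cut at about 38% in these data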
FLuc inh counter: inhibits firefly luciferase, flagging false hits in luciferase inhibition screens; P08659; inhibition, % at 10 µM; ATPLite firefly luciferase biochemical luminescence, 10 min; actives 1.5% (n = 200,000);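 active means inhibition above about 50% when tested at 10 µM, limit read from the data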
Target sequence (P08659 whole entry, looked up): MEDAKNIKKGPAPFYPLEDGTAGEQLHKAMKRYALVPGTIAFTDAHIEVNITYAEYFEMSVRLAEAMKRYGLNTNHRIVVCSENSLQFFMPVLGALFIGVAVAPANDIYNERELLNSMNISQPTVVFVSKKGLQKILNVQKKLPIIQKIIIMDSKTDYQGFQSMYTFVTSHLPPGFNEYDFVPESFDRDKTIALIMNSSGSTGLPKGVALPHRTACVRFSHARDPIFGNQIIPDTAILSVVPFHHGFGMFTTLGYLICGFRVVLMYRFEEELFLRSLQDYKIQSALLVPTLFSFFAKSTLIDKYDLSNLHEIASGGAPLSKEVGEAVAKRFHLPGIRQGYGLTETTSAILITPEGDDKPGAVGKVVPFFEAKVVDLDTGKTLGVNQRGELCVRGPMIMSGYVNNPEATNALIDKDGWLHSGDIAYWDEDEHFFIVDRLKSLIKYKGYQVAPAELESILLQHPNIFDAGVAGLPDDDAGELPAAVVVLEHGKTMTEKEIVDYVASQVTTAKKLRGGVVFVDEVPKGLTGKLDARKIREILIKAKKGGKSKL
STAT1 act: STAT1 signaling activation; NIH 3T3 STAT1-luciferase reporter, IFN-gamma, luminescence; 100% = IFN-gamma alone, no compound; activation (% of control), % at 5.5 µM; actives 2.6% (n = 200,000); AID 932;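 active means activation above the screen-wide mean activation plus 3 SD, cut at about 130% in these data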
NF-kB neuron act: NF-kB expression increase, human neuronal cells. AID 1239. fold change at 12.5 µM. NF-kB reporter expression; hits give high values. actives 1.6% (n = 190,000); in the data active means fold change above about 3.3
APP 5'UTR act: APP 5'UTR luciferase reporter activation; actives 1% (n = 190,000); activation, % at 2 µM; AID 1276; SH-SY5Y APP 5'UTR luciferase reporter, luminescence; zero percent = DMSO vehicle wells;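 active means activation above a set limit, based on mean plus 3 SD of controls, cut at about 140% in these data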
FLuc act counter: affects firefly luciferase, flagging false hits in luciferase stimulation screens; activation factor at 10 µM; ATPlite luciferase biochemical, luminescence, 10 min; 0 = ATP-free wells, 1 = DMSO control; 200,000 tested, under 10 active;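 active means luciferase activation factor, scaled between plate controls, of at least 2 with compound at 10 µM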
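Material: Luciferase/luciferin reagent mix; Doses: test compounds dosed from 2 mM stocks in 100% DMSO; Schedule: 10 min incubation after luciferase reagent addition, room temperature; Measured by: luminescence from luciferase reaction; Read-out: luminescence gain marking luciferase activators.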
Of the large screens only hits and unclear results are named; the others gave an inactive call.

O=C(Nc1nc2ccc(Cl)cc2s1)c1ccco1	FLuc inh counter 63, NF-kB neuron act 7.3 (no result: Pf gametocyte)
Cc1ccc2nc(NC(=S)NC(=O)c3ccco3)sc2c1	FLuc inh counter 90, APP 5'UTR act 163
Fc1ccccc1NC(=S)N1CCCCC1	none
Cc1ccc(S(=O)(=O)N2[C@@H](c3cccc(Cl)c3)C(C(=O)O)=CC[C@H]2c2ccc(C(C)C)cc2)cc1	none (no result: FLuc inh counter, STAT1 act, NF-kB neuron act, APP 5'UTR act, FLuc act counter)
c1ccc(-c2cn3c(n2)-c2ccccc2C3)cc1	FLuc inh counter 87.2, NF-kB neuron act 3.89, APP 5'UTR act 152.3
C=C(C)C1CC=C(C)/C(=N/NC(=O)c2cccs2)C1 (centres undefined)	STAT1 act 129 (no result: Pf gametocyte)
Cc1ccc(-c2nc3ccsc3c(=O)[nH]2)cc1	FLuc inh counter 75, APP 5'UTR act 198 (no result: Pf gametocyte)
Fc1ccccc1-c1nc(NCCCN2CCOCC2)c2ccccc2n1	none
O=C(N/N=C/c1cc([N+](=O)[O-])ccc1O)c1ccc2c(c1)OCCO2	FLuc inh counter 70
O=C1N=C(N2CCOCC2)S/C1=C1\C(=O)N(Cc2ccccc2)c2ccccc21	APP 5'UTR act 380.0 (no result: Pf gametocyte)
CC1CC1C(=O)OCc1cc(=O)n2cc(Br)ccc2n1 (centres undefined)	STAT1 act 135.6 (no result: Pf gametocyte)
COc1ccc(C(=O)Nc2ccccc2C(=O)N/N=C/c2cccc3ccccc23)cc1	FLuc inh counter 97, NF-kB neuron act 4.2 (no result: Pf gametocyte)
O=C(NCC1CCCO1)c1ccc(CNS(=O)(=O)c2cccc(Cl)c2)cc1 (centres undefined)	none
CCC(=O)NC(=S)Nc1cccc(NC(=O)CC)c1	none
CCc1cccc(NC(=S)N2CCC(c3ccccc3)C2)c1 (centres undefined)	none
CC(C)(C)c1ccc(C(=O)CS(=O)(=O)c2ccccc2)cc1	FLuc inh counter 54, APP 5'UTR act 140 (no result: Pf gametocyte)
Cc1noc(NS(=O)(=O)c2ccc(N/C=C\C(=O)c3ccc(F)cc3)cc2)c1C	none
CN(C)S(=O)(=O)c1ccc(Cl)c(NC(=O)CN2CCNC(=O)C2)c1	none
N#Cc1cnc2cc(-c3ccccc3)nn2c1N	none (no result: FLuc inh counter, STAT1 act, NF-kB neuron act, APP 5'UTR act, FLuc act counter)
CC(C)COC(=O)c1ccc(NC(=O)C2C3CCC(C3)C2C(=O)O)cc1 (centres undefined)	STAT1 act 143
CN(C)C(=S)N=Nc1[nH]c2ccccc2c1O	STAT1 act 176
Cc1ccc(NC(=O)N2CCC(c3ccccc3)C2)cc1C (centres undefined)	STAT1 act 150, NF-kB neuron act 5.7, APP 5'UTR act 143
Clc1ccccc1CSc1ncn(-c2ccccc2)n1	STAT1 act 131
COc1ccc(C(=O)C[n+]2cn(C(F)F)c3ccccc32)c(F)c1	STAT1 act 130
Cc1ccc(NC(=O)Nc2cccs2)nc1	none (no result: Pf gametocyte)
CCCc1nn2c(=O)c(C(c3cccc(Cl)c3)c3c(O)nc4sc(CCC)nn4c3=O)c(O)nc2s1	none
COC(=O)Cc1ccc(NC(=S)N2CCN(C)CC2)cc1	FLuc inh counter 56
O=C(CCc1ccccc1)Nc1nc2c(F)cc(F)cc2s1	none (no result: FLuc inh counter, STAT1 act, NF-kB neuron act, APP 5'UTR act, FLuc act counter)
S=c1nc(-c2ccccc2)oc2c1CCCC2	STAT1 act 131.7, NF-kB neuron act 3.97 (no result: Pf gametocyte)
C=CCNc1cccc(Br)c1	none (no result: FLuc inh counter, STAT1 act, NF-kB neuron act, APP 5'UTR act, FLuc act counter)
CC1(C)N=C(N)N=C(N)N1c1ccccc1	NF-kB neuron act 3.8
CN1CCN(c2ccc(C(=O)c3ccc(F)cc3)cc2)CC1	STAT1 act 136 (no result: Pf gametocyte)
COc1ccc(-c2nc3c4ccccc4ccn3c2CN2CCOCC2)cc1OC	none (no result: FLuc inh counter, STAT1 act, NF-kB neuron act, APP 5'UTR act, FLuc act counter)
CCn1c(-c2cc(-c3cccc(OC)c3)nc3ccccc23)n[nH]c1=S	none (no result: Pf gametocyte)
CN(C)c1ccc(NC(=O)CCn2c(=S)oc3ccccc32)cc1	STAT1 act 134
CC1CC(=O)N(c2ccc(NCc3ccccc3Cl)c([N+](=O)[O-])c2)C1=O (centres undefined)	none (no result: Pf gametocyte)
CCOc1ccc(C2=Nn3c(nnc3-c3ccccc3OC)SC2)cc1	none
Cc1ccc(NC(=O)CCn2c(=S)oc3ccccc32)cc1	none
N#C/C(=C\c1ccccn1)c1nc2ccccc2s1	FLuc inh counter 68.3
C=CCNC(=O)/C(C#N)=C/c1ccc2c(c1)OCCO2	FLuc inh counter 50
CCOC(=O)CSc1nnc(-c2ccc(Cl)cc2Cl)o1	FLuc inh counter 56
CC(C)OC(=O)CC(=O)CSc1nc2c(cc1C#N)CCCCC2	NF-kB neuron act 4.3 (no result: Pf gametocyte)
CC(C)CCNC(=O)C(=O)Nc1ccccc1	STAT1 act 129
COc1ccc(C2NN=C(c3ccc(C)cc3)S2)cc1OC (centres undefined)	FLuc inh counter 79, STAT1 act 136, NF-kB neuron act 3.5, APP 5'UTR act 164
O=C(CSc1ncnc2c1oc1ccccc12)NCc1ccco1	none (no result: Pf gametocyte)
COc1cc(C=O)ccc1OCCCOc1ccccc1[N+](=O)[O-]	STAT1 act 130.1
Cc1cc2sc(NC(=O)c3ccco3)nc2cc1Cl	none (no result: FLuc inh counter, STAT1 act, NF-kB neuron act, APP 5'UTR act, FLuc act counter)
Nc1nonc1C(=O)N/N=C/c1cccc([N+](=O)[O-])c1	none
Nc1ccc(C(=O)OCc2nc3c(ccc4ccccc43)[nH]2)cc1	STAT1 act 151
C=CCn1c(/N=C/c2ccc(N(C)C)cc2)nc2ccccc21	FLuc inh counter 94 (no result: Pf gametocyte)
Cc1c(C(=O)COC(C)(C)C)[nH]c2ccccc12	none (no result: APP 5'UTR act)
Cc1ccc(CNS(=O)(=O)c2ccc3c(c2)n(C)c(=O)c(=O)n3C)cc1	none
Brc1cccc(-c2n[nH]c(-c3ccccc3)n2)c1	STAT1 act 138, NF-kB neuron act 3.9
COc1cccc(NC(=O)c2ccn(C)n2)c1	none (no result: Pf gametocyte)
COc1ccc2c(c1)C1=NN(/C(C)=C/C(C)=O)C(c3ccc(F)cc3)C1CC2 (centres undefined)	none
COc1nc(C)nc2c1sc1nc3c(cc12)COC(C)(C)C3	STAT1 act 137
COc1ccc2c(c1OC)C(=O)N(c1cccc(C)c1)C2=O	STAT1 act 136 (no result: Pf gametocyte)
CC(C)N1C(=S)N(Cc2ccco2)C(=O)C1CC(=O)Nc1ccccc1 (centres undefined)	none
C=CCn1c(C)cc(C(=O)CN2NS(=O)(=O)c3ccccc3C2=O)c1C	FLuc inh counter 55, STAT1 act 143
c1coc(C2=NCCc3ccccc32)c1	none (no result: FLuc inh counter, STAT1 act, NF-kB neuron act, APP 5'UTR act, FLuc act counter)
OCCCn1c(-c2ccccc2)csc1=Nc1ccccc1	none
COCCOC(=O)c1[nH]c2c(c1C)C(=O)C(C(=O)OC)C(C)C2 (centres undefined)	FLuc inh counter 54 (no result: Pf gametocyte)
NC(=O)c1ccccc1N/C=C/C(=O)c1ccccc1	FLuc inh counter 89, NF-kB neuron act 5.5
CC1CCCC/C1=N\NC(=S)Nc1ccccc1 (centres undefined)	APP 5'UTR act 175
COc1ccc(-c2c(-c3ccc(OC)c(C)c3O)n[nH]c2C)cc1	none (no result: FLuc inh counter, STAT1 act, NF-kB neuron act, APP 5'UTR act, FLuc act counter)
CCCOc1cccc(NC(=O)c2cc(C)oc2C)c1	none (no result: Pf gametocyte)
O=C(NCC(c1cccnc1)N1CCN(c2ccccc2)CC1)C1CCCCC1 (centres undefined)	none (no result: Pf gametocyte)
COC(=O)c1ccc(/C=C(\C#N)c2nc3ccccc3s2)cc1	none (no result: Pf gametocyte)
O=C(OCC(=O)c1cccs1)c1ccccc1	FLuc inh counter 50, STAT1 act 140, NF-kB neuron act 5.5

Assay outcomes (PubChem)
